Screening results (PubChem BioAssay)
MrgX1 antagonist – antagonists of human MrgX1 receptor | Q96LB2 | MRGX1-HEK293 calcium flux, Fluo-4, BAM8-22 antagonism; hits give low values | B-score at 10 µM | actives 1.3% (n = 310,000);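 active means calcium-response B-score plate-corrected more than 3 library SD below zero, starting fluorescence within 5 deviations, no agonist response on first addition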;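 further: peak minus trough fluorescence over baseline after final BAM8-22 challenge near maximal dose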
Target sequence (Q96LB2 whole entry, looked up): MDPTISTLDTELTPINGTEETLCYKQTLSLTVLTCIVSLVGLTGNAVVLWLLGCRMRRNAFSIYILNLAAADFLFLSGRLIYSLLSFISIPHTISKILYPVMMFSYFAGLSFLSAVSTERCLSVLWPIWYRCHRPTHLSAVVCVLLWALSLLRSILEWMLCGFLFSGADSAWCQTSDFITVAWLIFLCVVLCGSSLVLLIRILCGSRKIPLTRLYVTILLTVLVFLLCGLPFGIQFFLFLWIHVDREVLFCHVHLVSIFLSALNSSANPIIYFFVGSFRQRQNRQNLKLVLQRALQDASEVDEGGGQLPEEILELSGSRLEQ
RGS4 pot – potentiators or activators of RGS4; HEK293 M3R/inducible RGS4, carbachol calcium flux Fluo4; hits give low values; B-score at 10 µM; actives 0.92% (n = 310,000); AID 463111;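 active means B-score of the integrated calcium signal more than 4 SD below the library mean, with starting fluorescence not abnormally high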;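 further: negative B-score means reduced calcium response which marks RGS4 activation or potentiation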
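System: HEK293 FlpIn-TREx cells, stable M3R, doxycycline-inducible RGS4. Timing: overnight RGS4 induction, 30 min dye load 37 °C, 20 min compound RT. Also added: carbachol, ECmax concentration. Measured by: Fluo4 fluorescence kinetic imaging of calcium. Evaluation: integrated calcium ratio converted to B score.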
RGS4 inh – inhibitors of human RGS4. P49798. actives 0.45% (n = 310,000). B-score at 10 µM. AID 463165. HEK293 M3R/RGS4 inducible, Fluo-4 calcium flux; hits give high values; triggered by carbachol at its EC20;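 active means B-score, a plate-corrected calcium signal, over three deviations above library mean, with baseline fluorescence within five deviations of library mean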;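 further: RGS4 expression induced by doxycycline in cells with stable M3 receptor; B-score is computed from the integrated fluorescence ratio over baseline after carbachol; higher B-score means a larger calcium signal and so more RGS4 inhibition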
Target sequence (P49798 whole entry, looked up): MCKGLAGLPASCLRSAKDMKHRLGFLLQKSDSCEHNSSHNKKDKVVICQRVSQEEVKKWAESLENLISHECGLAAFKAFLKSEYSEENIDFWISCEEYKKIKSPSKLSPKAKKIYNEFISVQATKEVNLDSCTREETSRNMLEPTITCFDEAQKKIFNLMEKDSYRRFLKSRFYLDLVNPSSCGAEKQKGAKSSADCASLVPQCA
MrgX1 ag – human MrgX1 receptor agonism, primary screen; B-score at 10 µM; actives 0.44% (n = 310,000); MrgX1-HEK293 cells, Fluo-4 calcium fluorescence, agonist mode; hits give high values; Q96LB2;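 active means calcium response B-score plate-corrected fluorescence ratio at least 3 library SD, with starting fluorescence B-score inside 5 SD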
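Material: MrgX1-expressing HEK293 cells; input: 15,000 cells per well; doses: test compound given as first of three sequential additions; schedule: overnight plating before 1 h dye loading; technique: Fluo-4 NW calcium-flux fluorescence, kinetic read; evaluation: baseline-normalised fluorescence change ratio, B-scored; control set: plate-wise positive and negative controls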
MrgX1 PAM – human MrgX1 positive allosteric modulation, primary screen | MrgX1-HEK293, Fluo-4 calcium flux, FDSS; hits give high values | B-score at 10 µM | actives 0.63% (n = 310,000) | AID 588675;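 active means plate-corrected calcium response at least 3 library SD above typical, normal starting fluorescence, not activating the receptor alone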;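 further: compound read alongside a low EC10 to EC30 dose of BAM8-22 agonist; peak minus trough fluorescence over baseline measured at the second addition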
MrgX1 PAM conf – human MrgX1 positive allosteric modulation, re-confirmation. shares compounds with MrgX1 PAM. MrgX1-HEK293, Fluo-4 calcium fluorescence, FDSS. activation (ratio percentage), % at 10 µM. actives 13% (n = 1,200);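 active means ratio at least 3 SD above the weak peptide control, stable starting fluorescence, no direct agonism earlier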;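 further: compound followed by low BAM8-22 agonist challenge near EC20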
HEK293 Ca flux – counter-screen for MrgX1 antagonists: effect in parental HEK293 cells. shares compounds with MrgX1 antagonist. Fluo-4 calcium fluorescence, FDSS. fluorescence ratio F(max-min)/F0 at 10 µM. actives 2% (n = 4,000). AID 624111;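 active means duplicate-averaged calcium fluorescence ratio at least three times the standard deviation of buffer wells, a nonspecific response in parental cells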
HEK293 Ca counter – counter-screen for MrgX1 allosteric activators: effect in parental HEK293 cells | shares compounds with MrgX1 antagonist | parental HEK293 calcium flux, Fluo-4 fluorescence ratio; hits give high values | fluorescence ratio F(max-min)/F0 at 10 µM | actives 0.4% (n = 4,000) | AID 624114;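 active means calcium fluorescence ratio, averaged over duplicates, at least 3 SD of the buffer-well ratio, meaning a nonspecific response in receptor-free cells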;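 further: untransfected parental HEK293 lacking MrgX1 used as counterscreen for MrgX1 allosteric activators; fluorescence change taken during the second addition on a kinetic imager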
HEK293 Ca cntr2 – counter-screen for MrgX1 activators: effect in parental HEK293 cells. shares compounds with MrgX1 antagonist. Fluo-4 calcium fluorescence (FDSS); hits give high values. fluorescence ratio F(max-min)/F0 at 10 µM. actives 8.7% (n = 4,000). AID 624115;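 active means calcium fluorescence ratio at least three times the spread of buffer wells, meaning a non-specific response in parental cells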
Active calls of the source: *. Compounds with a hit are over-represented: about 3.5% of the library has one in this group of screens.

How did CCOC(=O)c1c(-c2ccccc2)csc1NC(=O)/C(C#N)=C/c1ccc(O)c(OC)c1 do in these assays?
MrgX1 antagonist: inactive; RGS4 pot: inactive; RGS4 inh: inactive; MrgX1 ag: inactive; MrgX1 PAM: 117*; MrgX1 PAM conf: inactive; HEK293 Ca flux: 0.049*; HEK293 Ca counter: inactive; HEK293 Ca cntr2: 85*

How did OC1(CC#CCN2CCCCC2)c2ccccc2-c2ccccc21 do in these assays?
MrgX1 antagonist: inactive; RGS4 pot: inactive; RGS4 inh: inactive; MrgX1 ag: inactive; MrgX1 PAM: inactive

How did COc1cccc(-c2nn(-c3ccccc3)cc2C(=O)Nc2nccs2)c1 do in these assays?
MrgX1 antagonist: inactive; RGS4 pot: inactive; RGS4 inh: inactive; MrgX1 ag: inactive; MrgX1 PAM: inactive

Results for C(=N\Nc1nc(N2CCCCC2)nc(N2CCCCC2)n1)/c1c[nH]c2ccccc12 ?
MrgX1 antagonist: inactive; RGS4 pot: inactive; RGS4 inh: inactive; MrgX1 ag: inactive; MrgX1 PAM: inactive

Results for CNc1nc(Sc2ccc(C)cc2)cc(C(F)(F)F)n1 ?
MrgX1 antagonist: inactive; RGS4 pot: inactive; RGS4 inh: inactive; MrgX1 ag: inactive; MrgX1 PAM: 15*; MrgX1 PAM conf: 16%*; HEK293 Ca flux: inactive; HEK293 Ca counter: inactive; HEK293 Ca cntr2: inactive

Results for OCCn1c(-c2ccc3c(c2)OCO3)csc1=Nc1ccccc1 ?
MrgX1 antagonist: inactive; RGS4 pot: inactive; RGS4 inh: inactive; MrgX1 ag: inactive; MrgX1 PAM: 12*; MrgX1 PAM conf: inactive; HEK293 Ca flux: inactive; HEK293 Ca counter: inactive; HEK293 Ca cntr2: inactive

What do the screens show for `CCN(CC)C(=O)Oc1ccc2ccccc2c1Cl`?
MrgX1 antagonist: inactive; RGS4 pot: inactive; RGS4 inh: inactive; MrgX1 ag: inactive; MrgX1 PAM: inactive

Results for Cc1ccc(S(=O)(=O)N(CCC#N)C2CCCCC2)c2nsnc12 ?
MrgX1 antagonist: inactive; RGS4 pot: inactive; RGS4 inh: inactive; MrgX1 ag: inactive; MrgX1 PAM: 6.8*; MrgX1 PAM conf: inactive; HEK293 Ca flux: inactive; HEK293 Ca counter: inactive; HEK293 Ca cntr2: inactive

What do the screens show for `Cc1ccccc1NC(=O)Cc1nc(COC(=O)C(C)C)cs1`?
MrgX1 antagonist: inactive; RGS4 pot: inactive; RGS4 inh: inactive; MrgX1 ag: inactive; MrgX1 PAM: inactive

How did CCOc1ccc(C(=O)NCC(=O)NCCCSc2ccccc2)cc1OCC do in these assays?
MrgX1 antagonist: inactive; RGS4 pot: inactive; RGS4 inh: inactive; MrgX1 ag: inactive; MrgX1 PAM: inactive

How did COc1cc(OC)c(C2SCCCS2)cc1OC do in these assays?
MrgX1 antagonist: inactive; RGS4 pot: inactive; RGS4 inh: inactive; MrgX1 ag: inactive; MrgX1 PAM: 13*; MrgX1 PAM conf: 6.3%*; HEK293 Ca flux: inactive; HEK293 Ca counter: inactive; HEK293 Ca cntr2: inactive

How did Cc1ccccc1OCC(=O)Nc1ccccc1N1CCOCC1 do in these assays?
MrgX1 antagonist: inactive; RGS4 pot: inactive; RGS4 inh: inactive; MrgX1 ag: inactive; MrgX1 PAM: 6.8*; MrgX1 PAM conf: inactive; HEK293 Ca flux: inactive; HEK293 Ca counter: inactive; HEK293 Ca cntr2: inactive

Results for Cc1cccc(NC(=O)Nc2c(C)n(C)n(-c3ccccc3)c2=O)c1C ?
MrgX1 antagonist: inactive; RGS4 pot: inactive; RGS4 inh: inactive; MrgX1 ag: inactive; MrgX1 PAM: inactive

Results for CC(=Nc1cccc(C)c1)c1sc2ccccc2c1O ?
MrgX1 antagonist: inactive; RGS4 pot: inactive; RGS4 inh: inactive; MrgX1 ag: inactive; MrgX1 PAM: 8.1*; MrgX1 PAM conf: inactive; HEK293 Ca flux: inactive; HEK293 Ca counter: inactive; HEK293 Ca cntr2: 57*

What do the screens show for `CC1CC(C)CN(C2CCCCC2NS(=O)(=O)c2ccc(Cl)cc2)C1` (stereo not given)?
MrgX1 antagonist: inactive; RGS4 pot: inactive; RGS4 inh: inactive; MrgX1 ag: inactive; MrgX1 PAM: 8.2*; MrgX1 PAM conf: inactive; HEK293 Ca flux: inactive; HEK293 Ca counter: inactive; HEK293 Ca cntr2: inactive

What do the screens show for `CN(Cc1c(C(=O)N/N=C/c2ccc(O)cc2)nnn1-c1nonc1N)c1ccccc1`?
MrgX1 antagonist: inactive; RGS4 pot: inactive; RGS4 inh: inactive; MrgX1 ag: inactive; MrgX1 PAM: inactive

What do the screens show for `CN1CCC(C2(O)c3ccccc3CSc3sccc32)CC1` (stereo not given)?
MrgX1 antagonist: inactive; MrgX1 ag: inactive; MrgX1 PAM: inactive

Results for O=c1[nH]c(/C=C/c2ccc3c(c2)OCO3)c([N+](=O)[O-])c(=O)[nH]1 ?
MrgX1 antagonist: inactive; RGS4 pot: inactive; RGS4 inh: inactive; MrgX1 ag: inactive; MrgX1 PAM: inactive

Results for COC(=O)c1[nH]c2ccc(C)cc2c1NC(=O)CN1CCC(C)CC1 ?
MrgX1 antagonist: inactive; RGS4 pot: inactive; RGS4 inh: inactive; MrgX1 ag: inactive; MrgX1 PAM: 7.8*; MrgX1 PAM conf: inactive; HEK293 Ca flux: inactive; HEK293 Ca counter: inactive; HEK293 Ca cntr2: inactive

Results for CN1CCN(S(=O)(=O)c2ccc(NC(=O)c3ccc(F)cc3Cl)cc2)CC1 ?
MrgX1 antagonist: inactive; RGS4 pot: inactive; RGS4 inh: inactive; MrgX1 ag: inactive; MrgX1 PAM: inactive

How did CN1\C(=C/C=C/C=C/C=[N+](C)C)C(C)(C)c2ccccc21 do in these assays?
RGS4 pot: inactive; RGS4 inh: inactive

What do the screens show for `O=[N+]([O-])c1cccc(S(=O)(=O)c2ccc(NCCO)c([N+](=O)[O-])c2)c1`?
MrgX1 antagonist: inactive; RGS4 pot: inactive; RGS4 inh: inactive; MrgX1 ag: inactive; MrgX1 PAM: inactive
